Results on three compounds are retold here after ChEMBL document CHEMBL2157969, “Chalcone inhibitors of the NorA efflux pump in Staphylococcus aureus whole cells and enriched everted membrane vesicles” (Bioorg Med Chem, 2012).

What is called inhibition is the change of the read-out against control, counted positive when it falls. A word on the IC50: it is the concentration needed to halve the response being measured. A low value points to greater potency in that assay.

Test [1] addresses T1, Quinolone resistance protein NorA (Staphylococcus aureus) (UniProt P0A0J7).
T1 sequence (whole entry): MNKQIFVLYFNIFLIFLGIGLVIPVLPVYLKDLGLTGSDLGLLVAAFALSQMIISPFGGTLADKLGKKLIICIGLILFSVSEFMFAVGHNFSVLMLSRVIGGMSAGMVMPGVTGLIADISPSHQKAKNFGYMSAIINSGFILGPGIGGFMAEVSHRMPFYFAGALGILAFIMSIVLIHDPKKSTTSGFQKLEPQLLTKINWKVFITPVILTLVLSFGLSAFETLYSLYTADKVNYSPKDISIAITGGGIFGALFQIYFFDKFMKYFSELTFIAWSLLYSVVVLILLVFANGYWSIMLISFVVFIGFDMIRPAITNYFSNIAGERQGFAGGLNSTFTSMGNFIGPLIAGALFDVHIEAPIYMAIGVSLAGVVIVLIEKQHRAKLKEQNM
Description: Inhibition of norA in Staphylococcus aureus SA-1199B overexpressing norA assessed as fold reduction in ciprofloxacin MIC at 3.13 ug/mL by checkerboard assay. In a few lines: (§1)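 Checkerboard in MHB with twofold serial dilutions: ciprofloxacin 0.05–12.5 µg/mL against inhibitor 0.2–25 µg/mL. Inoculum 5 × 10⁵ cfu/mL, 20 h at 35 °C, visual MIC read-out. Fold reduction of ciprofloxacin MIC recorded at the inhibitor concentration giving it. FIC index is the sum of both drugs' FICs; ≤0.5 counts as synergy.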

The target of test [2] is T1, Quinolone resistance protein NorA (Staphylococcus aureus). Description: Inhibition of norA-mediated ethidium bromide efflux in methicillin-resistant Staphylococcus aureus SA-1199B at 5 ug/ml by spectrofluorometric analysis. In a few lines: (§2)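 Ethidium bromide efflux from S. aureus cells in MHB II, compounds dissolved in DMSO. Reserpine 20 µg/mL as positive control and 1% DMSO as negative control; background taken from a resuspended pellet in clean medium. Fluorescence read at ex 530/em 600 nm in duplicate; mean given as percent reduction of efflux versus control.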

The next test has as its system Escherichia coli. The test is described as follows: Inhibition of Hoechst 33342 dye in norA-deficient Escherichia coli DH10B expressing pTrc99A at 2 ug/mL by spectrofluorometer analysis. Type of test: functional, organism-based. Particulars: K-12 DH10B. In a few lines: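 Everted membrane vesicles were made from overnight E. coli DH10B carrying pTrcHis2C-norA or control pTrc99A. PMSF (0.1 mM final) was added before French press and DNase (0.1 mg/mL final) to the lysate. Vesicles were diluted to 80 µg protein/mL in 50 mM potassium HEPES, 8.5 mM NaCl, 2 mM MgCl2, pH 7.2. Hoechst 33342 was added, then Mg2+-ATP after the signal stabilised (~30 s). Inhibitor was added at 150–160 s. Fluorescence ex 355/em 457 nm over 300 s.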

Test [3] addresses T1, Quinolone resistance protein NorA (Staphylococcus aureus). The test is described as follows: Inhibition of norA-mediated ethidium bromide efflux in methicillin-resistant Staphylococcus aureus SA-1199B at 2.5 ug/ml by spectrofluorometric analysis. In a few lines: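 Whole-cell efflux assay, strain grown in Mueller Hinton II broth; compounds dissolved in DMSO, 1% DMSO in MHB II as negative control, reserpine as positive control. Background read from a pellet resuspended in clean MHB II. Fluorescence read in duplicate at ex 530 nm / em 600 nm; the mean is reported as percent reduction of efflux versus control.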

Test [4] deals with T2, Quinolone resistance protein NorA (Staphylococcus aureus, UniProt P0A0J7).
T2 sequence (P0A0J7 whole entry): T1 sequence (whole entry)
The test is described as follows: Inhibition of norA-mediated ethidium bromide efflux in methicillin-resistant Staphylococcus aureus SA-1199B by spectrofluorometric analysis. The essentials:
as §2

Test [5] concerns the target T1, Quinolone resistance protein NorA (Staphylococcus aureus). The test is described as follows: Inhibition of norA-mediated ethidium bromide efflux in methicillin-resistant Staphylococcus aureus SA-1199B at 20 ug/ml by spectrofluorometric analysis. The essentials: as §2
Test [6] shares this target. Particulars: ATCC 29213.
Test [7] relates to Staphylococcus aureus. The test is described as follows: Antibacterial activity against Staphylococcus aureus SA-1199B overexpressing norA at 25 ug/ml after 20 hrs by microdilution method. Type of test: functional, organism-based. The essentials:
(§3)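 Broth microdilution in Mueller Hinton broth II with an inoculum of 5 × 10⁵ cfu/mL, incubated 20 h at 35 °C. MIC is the lowest concentration with no visible growth. Controls were bacteria with DMSO at up to about 1%, and ciprofloxacin. Run to CLSI/EUCAST guidelines in duplicate or more.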
(Dilution methods test growth across graded concentrations, often in twofold steps.)

Test [8] addresses T1, Quinolone resistance protein NorA (Staphylococcus aureus). Description: Inhibition of norA-mediated ethidium bromide efflux in methicillin-resistant Staphylococcus aureus SA-1199B at 10 ug/ml by spectrofluorometric analysis. The essentials: as §2
Test [9] concerns Staphylococcus aureus. Description: Antibacterial activity against Staphylococcus aureus ATCC […] at 25 ug/ml after 20 hrs by microdilution method. The class given is functional, organism-based. The essentials: as §3
The target in test [10] is T1, Quinolone resistance protein NorA (Staphylococcus aureus). The test is described as follows: Inhibition of norA in Staphylococcus aureus ATCC 29213 overexpressing norA assessed as fold reduction in ciprofloxacin MIC at 3.13 ug/mL by checkerboard assay. The essentials: as §1
Test [11] relates to Staphylococcus aureus. Description: Antibacterial activity against Staphylococcus aureus ATCC 29213 […] at 0.2 to 25 ug/ml after 20 hrs by microdilution method. Type of test: functional, organism-based. The essentials: as §3
Test [12] addresses T1, Quinolone resistance protein NorA (Staphylococcus aureus). Description: Inhibition of norA in Staphylococcus aureus SA-1199B overexpressing norA assessed as fold reduction in ciprofloxacin MIC by checkerboard assay.
For test [13] the target is unchanged. Description: Inhibition of norA in Staphylococcus aureus SA-1199B overexpressing norA assessed as fold reduction in ciprofloxacin MIC by checkerboard assay. In a few lines: as §1
Test [14] relates to Staphylococcus aureus. Description: Antibacterial activity against Staphylococcus aureus SA-1199B overexpressing norA at 0.2 to 25 ug/ml after 20 hrs by microdilution method. Type of test: functional, organism-based. The essentials: as §3
In test [15] the target is T1, Quinolone resistance protein NorA (Staphylococcus aureus). Particulars: SA-1199B.
Test [16] shares this target. The test is described as follows: Inhibition of Staphylococcus aureus SA-1199B NorA expressed in Escherichia coli DH10B assessed as inhibition of Hoechst 33342 dye efflux at 10 uM by spectrofluorometric analysis in presence of 50 uM Mg2+. In a few lines: (§4)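 Everted membrane vesicles from E. coli DH10B carrying pTrcHis2C-norA, made by French press with 0.1 mM PMSF and 0.1 mg/mL DNase; pTrc99A vesicles serve as control. Vesicles at 80 µg protein/mL in 50 mM potassium HEPES, 8.5 mM NaCl, 2 mM MgCl₂, pH 7.2. Hoechst 33342 added, then Mg²⁺-ATP to energise, inhibitor at 150–160 s.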

For test [17] the target is unchanged. The test is described as follows: Inhibition of Staphylococcus aureus SA-1199B NorA expressed in Escherichia coli DH10B assessed as inhibition of Hoechst 33342 dye efflux at 10 uM after 150 to 160 secs by spectrofluorometric analysis in presence of 50 uM Mg2+. The essentials: as §4

Active and inactive are the calls of the source. No cut-off for these calls is given here.

For the compound `CN(C)CCOc1ccc(C(=O)/C=C/c2ccc(Oc3ccccc3)cc2)cc1`, the fractional inhibitory concentration index (FICI) in test [1] was found to be 0.38. Besides, the inhibition came to 68.8% in test [2], 43.4% in [3], 99.1% in [5] and 97.5% in [8]. For the same compound, in the test with Escherichia coli, the inhibition entry is “inactive”. The compound also returned an IC50 in [4] of 9 µM. Besides, the FICI in test [6] amounted to 0.26. Besides, the result in the test with Staphylococcus aureus [7] and in the test on Staphylococcus aureus [9] was Active.
As for `C=CCOc1ccccc1C(=O)/C=C/c1ccc(OCC(=O)O)cc1`, the fractional inhibitory concentration index (FICI) in test [10] worked out at 0.25. Also, the inhibition in test [2] is 46.2%; in test [3] it was 14.7%; in test [12], “Dose-dependent effect”; in [13] it was “Dose-dependent effect”; in [5] it was 87.1%; in [8], 79.9%. Further, the inhibition entry in the test on Escherichia coli is “inactive”. Inhibition in test [4] was half-maximal at 16.9 µM (IC50). Further, the result with Staphylococcus aureus [11] and with Staphylococcus aureus [14] was inactive. The FICI in test [15] was found to be 0.25.
Turning to `CC(C)[C@@H]1NC(=O)[C@H](C)OC(=O)[C@@H](C(C)C)NC(=O)[C@@H](C(C)C)OC(=O)[C@H](C(C)C)NC(=O)[C@H](C)OC(=O)[C@@H](C(C)C)NC(=O)[C@@H](C(C)C)OC(=O)[C@H](C(C)C)NC(=O)[C@H](C)OC(=O)[C@@H](C(C)C)NC(=O)[C@@H](C(C)C)OC1=O`, the inhibition entry in test [16] and in test [17] was “Active” throughout.
